“And” between values parts separate entries of the source, which are not always exact repeats. Equal values may be shown once.
Legend:
M-NFS-60 cells = assay: M-NFS-60 cell proliferation assay; assay type: cell-based, mouse; details: 1,000 ng/mL versus 10 ng/mL CSF1
[1] = Plasma protein binding, human plasma; assay type: in vitro ADME
TGCT patients = details: across all trials of pexidartinib in TGCT; cited from earlier work
hERG channel = hERG channel (Homo sapiens, UniProt Q12809); assay: Predictor hERG fluorescence polarization binding assay
[2] = tested on: cytochrome P450 (CYP) isoforms; assay: Cytochrome P450 inhibition, all isoforms studied; assay type: in vitro ADME
[3] = tested on: cytochrome P450 (CYP) isoforms (all isoforms studied); assay: Cytochrome P450 inhibition, all isoforms studied; assay type: in vitro ADME
[4] = Crossover pharmacokinetic study in rats; assay type: in vivo, Sprague-Dawley rats
How it was run: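 Crossover design in 3 fasted male Sprague-Dawley rats. Single IV dose of 1 mg/kg in 20% Captisol / 25 mmol/L pH 2 phosphate buffer, or oral 10 mg/kg in 0.4% HPMC. Plasma sampled at 0, 0.083 (IV only), 0.25, 0.5, 1, 2, 4, 6, 8, 12 and 24 h and analysed by LC/MS.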

[5] = Mouse pharmacokinetics at steady state; assay type: in vivo, DBA/1 mice; details: female, DBA/1, mouse, plasma, po, 3 mg/kg
[6] = Plasma protein binding, mouse plasma; assay type: in vitro ADME
[7] = tested on: tenosynovial giant cell tumor (TGCT); assay: Phase I/II study DCC-3014-01-001; assay type: in vivo, human
[8] = Crossover pharmacokinetic study in dogs; assay type: in vivo, Beagle dogs
How it was run: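 Crossover design in 3 fasted male Beagle dogs. Single IV dose of 1 mg/kg in 20% Captisol / 25 mmol/L pH 2 phosphate buffer, or oral 3, 10 or 30 mg/kg in 0.4% HPMC. Plasma sampled at 0, 0.083 (IV only), 0.25, 0.5, 1, 2, 4, 6, 8, 12 and 24 h. Quantified by LC/MS.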

MC38 colorectal cancer = assay: MC38 syngeneic colorectal cancer model; assay type: in vivo, C57BL/6 mice
How it was run: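 Female C57BL/6 mice implanted s.c. in the lower right flank with 1×10^6 MC38 cells in PBS. Randomized at mean tumor 104 mm³ and dosed days 12–39: test compound 10 mg/kg oral daily (0.4% HPMC vehicle) plus isotype or anti-PD1 10 mg/kg i.p. twice weekly, n = 15. Five per group taken day 32, 2 h post-dose; fresh tumors analysed by flow cytometry (macrophages CD45/CD11b/F4/80).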

CD68+ macrophages = CD68+ macrophages in rat tissues; assay type: in vivo, Sprague-Dawley rats; details: 15 mg/kg/day orally, 14 days
How it was run: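 Male Sprague-Dawley rats dosed orally for 14 days with 0.4% HPMC vehicle or test compound 15 mg/kg daily (5 per group). FFPE organ tissues stained for CD68 with DAPI counterstain. Five nonoverlapping fields imaged at 20× per tissue. Total cell counts and CD68⁺ cell density (cells/mm²) determined.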

MDR1 drug transporter = MDR1 drug transporter (Homo sapiens, UniProt P08183); assay: MDR1 transporter inhibition; assay type: in vitro ADME
[9] = Mouse pharmacokinetics after a single oral dose; assay type: in vivo, DBA/1 mice; details: 3.75 mg/kg single oral dose
[10] = tested on: human osteoclast precursors; assay: Osteoclast differentiation assay; assay type: cell-based; details: 240 h, read-out: IC50, osteoclast differentiation
How it was run: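 Human osteoclast precursors thawed into complete medium with 66 ng/mL RANKL and 33 ng/mL human CSF1. Plated at 2,500 cells/well onto serially diluted test compound in triplicate (0.1% DMSO final). Cultured 10 days at 37°C. Differentiation read as tartrate-resistant acid phosphatase activity in supernatant, absorbance at 550 nm.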

[11] = tested on: CSF1R signaling (phospho-ERK) in monocytes in human whole blood; assay: Whole blood phospho-ERK flow cytometry assay; assay type: cell-based; details: Monocyte, read-out: adjusted free IC50
How it was run: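 Whole blood from a healthy donor (K2EDTA) incubated with test compound in 100 µL aliquots for 4 h at 37°C, then stimulated with CSF1 10 ng/mL for 5 min. RBCs lysed and cells fixed, permeabilized on ice, and stained with anti-CD14-PE and anti-phospho-ERK1/2. Median phospho-ERK fluorescence measured in CD14⁺ cells, from 50,000 events in the WBC gate.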

[12] = tested on: PC3 prostate cancer peritibial implant xenograft; assay: PC3 peritibial implant bone invasion xenograft model; assay type: in vivo, nude mice; details: 10 mg/kg once or twice daily, oral
How it was run: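 Male athymic nude mice acclimated 7 days, then implanted with 1×10^6 PC3 cells in serum-free MEM between tibia and fibula of the right leg. Randomized by body weight. Oral dosing began 6 h post-implant, days 1–32: 0.4% HPMC vehicle or test compound 10 mg/kg once or twice daily, n = 20 per group. Tumor burden = (length × width²)/2 from calipers, measured 2–3 times weekly.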

[13] = tested on: CSF1-stimulated cFOS expression in mouse spleens; assay: Mouse PK/PD model, six daily oral doses; assay type: in vivo
[14] = male, Sprague-Dawley, rat, plasma, intravenous, 1 mg/kg
[15] = 3 TGCT patients, cycle 2 day 1, trough and 4 hours after dose
[16] = male, beagle, dog, plasma, intravenous, 1 mg/kg

Chain of hERG channel (Q12809 whole entry, canonical isoform): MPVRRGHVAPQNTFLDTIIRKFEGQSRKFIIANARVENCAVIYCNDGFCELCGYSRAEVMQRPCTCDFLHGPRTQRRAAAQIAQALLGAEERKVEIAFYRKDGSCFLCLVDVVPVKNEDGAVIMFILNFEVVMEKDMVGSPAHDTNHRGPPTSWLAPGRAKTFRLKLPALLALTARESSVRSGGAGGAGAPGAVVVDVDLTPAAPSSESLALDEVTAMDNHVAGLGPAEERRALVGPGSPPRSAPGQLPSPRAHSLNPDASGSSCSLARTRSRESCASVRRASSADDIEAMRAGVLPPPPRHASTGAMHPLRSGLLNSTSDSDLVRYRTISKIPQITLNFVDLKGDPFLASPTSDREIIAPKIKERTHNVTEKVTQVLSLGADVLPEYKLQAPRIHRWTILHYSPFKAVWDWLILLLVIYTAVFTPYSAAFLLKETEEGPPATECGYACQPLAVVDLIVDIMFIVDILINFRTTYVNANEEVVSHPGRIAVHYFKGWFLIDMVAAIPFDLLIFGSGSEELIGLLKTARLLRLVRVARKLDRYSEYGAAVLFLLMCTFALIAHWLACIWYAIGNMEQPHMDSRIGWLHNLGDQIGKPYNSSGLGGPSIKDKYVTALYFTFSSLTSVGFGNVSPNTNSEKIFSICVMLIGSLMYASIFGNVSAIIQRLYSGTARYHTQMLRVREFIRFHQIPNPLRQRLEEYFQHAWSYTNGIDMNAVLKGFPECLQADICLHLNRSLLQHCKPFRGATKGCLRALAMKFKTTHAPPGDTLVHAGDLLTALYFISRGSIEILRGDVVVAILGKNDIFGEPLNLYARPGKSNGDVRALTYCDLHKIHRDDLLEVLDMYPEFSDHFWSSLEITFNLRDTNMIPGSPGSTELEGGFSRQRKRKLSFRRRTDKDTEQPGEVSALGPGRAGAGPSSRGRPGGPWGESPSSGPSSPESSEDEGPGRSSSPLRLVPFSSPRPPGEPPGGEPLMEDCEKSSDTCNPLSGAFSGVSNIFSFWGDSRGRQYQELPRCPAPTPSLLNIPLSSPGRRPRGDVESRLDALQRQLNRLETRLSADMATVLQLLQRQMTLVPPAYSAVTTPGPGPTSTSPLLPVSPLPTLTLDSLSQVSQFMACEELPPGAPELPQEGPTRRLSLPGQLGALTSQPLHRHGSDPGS
Chain of MDR1 drug transporter (P08183 whole entry): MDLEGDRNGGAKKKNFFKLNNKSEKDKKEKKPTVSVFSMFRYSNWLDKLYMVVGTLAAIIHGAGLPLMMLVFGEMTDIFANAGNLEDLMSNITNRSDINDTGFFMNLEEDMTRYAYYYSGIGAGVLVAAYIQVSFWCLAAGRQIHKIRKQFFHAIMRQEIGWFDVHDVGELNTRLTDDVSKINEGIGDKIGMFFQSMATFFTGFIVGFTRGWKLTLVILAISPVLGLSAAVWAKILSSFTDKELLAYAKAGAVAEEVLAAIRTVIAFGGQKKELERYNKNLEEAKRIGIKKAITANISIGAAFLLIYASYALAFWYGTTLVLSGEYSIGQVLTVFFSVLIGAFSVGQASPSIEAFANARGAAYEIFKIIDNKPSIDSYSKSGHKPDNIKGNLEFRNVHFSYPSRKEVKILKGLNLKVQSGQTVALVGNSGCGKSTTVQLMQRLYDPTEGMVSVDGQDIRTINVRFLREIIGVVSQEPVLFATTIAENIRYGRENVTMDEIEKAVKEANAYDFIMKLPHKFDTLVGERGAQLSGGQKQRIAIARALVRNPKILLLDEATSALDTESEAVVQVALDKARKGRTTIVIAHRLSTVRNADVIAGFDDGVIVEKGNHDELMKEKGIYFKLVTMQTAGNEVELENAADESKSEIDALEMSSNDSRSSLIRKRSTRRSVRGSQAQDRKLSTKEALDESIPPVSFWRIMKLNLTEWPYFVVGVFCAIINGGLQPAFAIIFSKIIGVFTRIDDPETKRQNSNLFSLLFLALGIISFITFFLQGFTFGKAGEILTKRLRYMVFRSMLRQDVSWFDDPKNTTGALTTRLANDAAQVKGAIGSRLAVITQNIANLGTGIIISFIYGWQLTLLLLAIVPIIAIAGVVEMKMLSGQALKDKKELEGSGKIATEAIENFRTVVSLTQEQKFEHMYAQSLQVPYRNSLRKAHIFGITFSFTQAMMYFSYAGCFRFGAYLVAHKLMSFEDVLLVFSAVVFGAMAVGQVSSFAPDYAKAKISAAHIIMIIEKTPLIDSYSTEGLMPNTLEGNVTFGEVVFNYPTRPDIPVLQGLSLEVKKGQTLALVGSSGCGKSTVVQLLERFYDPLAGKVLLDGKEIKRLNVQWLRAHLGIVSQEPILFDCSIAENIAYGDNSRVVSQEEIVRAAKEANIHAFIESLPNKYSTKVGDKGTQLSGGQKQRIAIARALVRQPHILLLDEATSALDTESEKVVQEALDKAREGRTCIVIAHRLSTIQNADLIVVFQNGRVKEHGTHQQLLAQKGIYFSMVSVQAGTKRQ

Structure (SMILES): FC(F)(F)c1ccc(CNc2ccc(Cc3c[nH]c4ncc(Cl)cc34)cn2)cn1 [Pexidartinib, pexidartinib]
- loss of potency at high CSF1 ligand concentration (M-NFS-60 cells): 3.8 fold
- plasma protein binding ([1]; method and source not stated): > 99 % bound
- serious hepatic adverse events assessed as probably drug-related (TGCT patients): five

Structure (SMILES): Cc1nc(-c2cnc(NC(C)C)n(C)c2=O)ccc1Oc1ccnc(-c2cnn(C)c2)c1 [Vimseltinib, vimseltinib]
- EC50 (hERG channel): > 25 µM
- EC20, hERG binding (hERG channel; in vitro binding assay): 19.4 µM
- time-dependent or metabolism-dependent inhibition of any CYP isoform [2]: no time-dependent or metabolism-dependent inhibition of any CYP isoform
- IC50 [3]: > 75 µM
- Vd [4, 14]: 0.69 L/kg
- clearance [4, 14]: 0.5 mL/min/kg
- half-life [4, 14]: 14.2 h
- oral bioavailability ([4]; rats, 10 mg/kg oral versus 1 mg/kg IV): 76 % F
- AUC(0-t) [5]: 49300 ng·h/mL
- bound in plasma [6]: approximately 97.2%
- average plasma concentration [7, 15]: approximately 500 ng/mL
- average plasma concentration (total drug) [7, 15]: ~ 1,200 nmol/L
- plasma CSF1 and IL34 levels ([7]; 3 patients with TGCT, cycle 2 day 1, 30 mg once a day for 5 days then 30 mg twice weekly): increases in CSF1 and IL34 levels
- change in tumor size (RECIST v1.1, MRI) ([7]; patient 2, right hip TGCT, after two cycles): −25%
- oral bioavailability ([8]; dogs, simple vehicle): ~ 30 % F
- Vd [8, 16]: 1.33 L/kg
- clearance [8, 16]: 2.5 mL/min/kg
- half-life [8, 16]: 6.8 h
- reduction of TAMs in the primary tumor (MC38 colorectal cancer; after 3 weeks of dosing, flow cytometry): > 6 fold
- tumor growth inhibition (%TGI) (MC38 colorectal cancer; day 32, vimseltinib 10 mg/kg orally every day, anti-PD1 10 mg/kg i.p. twice a week): 52%
- bound to proteins in plasma ([1]; human plasma, in vitro ultracentrifugation assay): approximately 96.5%
- decrease in liver CD68+ macrophages (CD68+ macrophages; P < 0.0001): 68%
- decrease in colon CD68+ macrophages (CD68+ macrophages; P = 0.17): 47%
- IC50 (MDR1 drug transporter): 4.35 µM
- AUC0–24 [9]: 28,987 ng*hour/mL
- IC50 [10]: 0.0093 µM
- IC50 [11]: ~0.014 µM
- primary tumor growth [12]: not affected
- bone degradation (CT score 0–4) ([12]; to day 32, n = 20/cohort): statistically significant protection from bone degradation
- inhibition of cFOS expression ([13]; 3 mg/kg, six daily doses, at 24 and 48 hours): approximately 50%
- inhibition of cFOS expression ([13]; 3 mg/kg, six daily doses, for 12 hours): ≥ 90%
- EC50 ([13]; Mus musculus, po, read-out: free EC50): 0.012 µg/mL and 28 nM
- EC80 ([13]; all animals in the steady-state study): 1,700 ng/mL
- inhibition of cFOS expression ([13]; six daily oral doses of 1, 3, and 10 mg/kg): significantly inhibited cFOS expression
